The values below come from ChEMBL document CHEMBL3244233, “Synthesis and biological activities of some N6- and N9-carbamoyladenines and related ribonucleosides” (1977).

Molecules are shown by their SMILES. The source made the active and inactive calls. The calls are words filed in the database; no cut-off is given here.

Common to all, as to type: functional
Assay [1] relates to L1210. The experiment in a line: Antitumor activity against mouse L1210 cells allografted in mouse assessed as increase in life span of host.
Assay [2] can be described thus: Growth inhibition of human Nc37 cells assessed as viable cells at 10^-4 M after 72 hrs relative to control. As to conditions: NC-37, 72 h, read-out: Activity. The method in brief: (§1)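 Nc 37 cells come from a normal human buffy coat, RPMI 6410 from the buffy coat of a myeloblastic leukemia patient, and L1210 is mouse leukemia. Cells were grown in RPMI 1640 with 10% fetal calf serum and exposed to compound at 10^-4 M in medium containing 0.5% Me2SO for 72 h. Viable cell number is expressed as percent of 0.5% Me2SO controls and scored as ++ 30-60%, + 60-80%, ± 80-90%, NA 90-110%.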

A short description of assay [3]: Growth inhibition of human RPMI6410 cells assessed as viable cells at 10^-4 M after 72 hrs relative to control. As to conditions: RPMI 6410, 72 h, read-out: Activity. The method in brief:
as §1

Assay [4] has as its system L1210. The assay can be described thus: Growth inhibition of mouse L1210 cells assessed as viable cells at 10^-4 M after 72 hrs relative to control. The note with it: L1210, 72 h, read-out: Activity. The method in brief: as §1
A short description of assay [5]: Growth inhibition of human RPMI6410 cells assessed as viable cells at 10^-5 M after 72 hrs relative to control. As to conditions: RPMI 6410, 72 h, read-out: Activity.
Assay [6] has as its system L1210. The assay can be described thus: Growth inhibition of mouse L1210 cells at 10^-4 M after 72 hrs relative to control. As to conditions: L1210, 72 h, read-out: GI. The method in brief: as §1
A short description of assay [7]: Growth inhibition of human Nc37 cells assessed as viable cells at 10^-5 M after 72 hrs relative to control. As to conditions: NC-37, 72 h, read-out: Activity.
In assay [8] the test system is L1210. The experiment in a line: Growth inhibition of mouse L1210 cells assessed as viable cells at 10^-5 M after 72 hrs relative to control. As to conditions: L1210, 72 h, read-out: Activity.

`O=C(Nc1cccc2ccccc12)Nc1ncnc2c1ncn2C(=O)Nc1cccc2ccccc12`: the outcome in assay [1] was inactive. Further, the viability at 100 µM in assay [2] was 30%; in assay [3] it was 30%; in assay [4] it was above 30%.
Consider `CNC(=O)n1cnc2c(N)ncnc21`, for which the outcome in assay [1] was inactive. For the same molecule, the viability at 10 µM in assay [5] and in assay [7] was 60% each time. For the same molecule, the viability at 100 µM in assay [2], in assay [3] and in assay [4] was 30% in each case. Also, the inhibition of growth at 100 µM in assay [6] is at least 70%.
As to `CNC(=S)n1cnc2c(N)ncnc21`, the result in assay [1] was inactive. Further, the viability at 10 µM in assay [8] was above 30%; in assay [5] it was 30%; in assay [7], 30%. The inhibition of growth at 100 µM in assay [6] was at least 70%.
On to `O=C(Nc1ccc(Cl)cc1)Nc1ncnc2c1ncn2[C@@H]1O[C@H](CO)[C@@H](O)[C@H]1O`, for which, in assay [1], the outcome was inactive. Also, the viability at 100 µM in assay [2] was 30%; in assay [3], 30%; in assay [4], above 30%.
